Results on 16 compounds are retold here after ChEMBL document CHEMBL4610039, “Design, synthesis and apoptosis-related antiproliferative activities of chelidonine derivatives” (Bioorg Med Chem Lett, 2020).

The test system of one test is HepG2. The experiment in a line: Antiproliferative activity against human HepG2 cells assessed as reduction in cell growth after 72 hrs by MTT assay. The test is classed as functional, cell-based. The settings on record: HepG2, 72 h. Summed up: (§1)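 Human HepG2, MCF-7, HCT-116 and K562 tumour cells plus normal L-02 hepatocytes and PBMCs were exposed to compounds for 72 h and growth was read by MTT. 5-Fu served as positive control. IC50 is the concentration inhibiting 50% of cell growth, given as mean ± standard deviation of three independent experiments.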

The test system of another test is MCF7. The experiment in a line: Antiproliferative activity against human MCF7 cells assessed as reduction in cell growth after 72 hrs by MTT assay. The test is classed as functional, cell-based. The note with it: MCF7, 72 h. The procedure, abridged: as §1
The test system of another test is HCT-116. Briefly: Antiproliferative activity against human HCT116 cells assessed as reduction in cell growth after 72 hrs by MTT assay. The settings on record: HCT-116, 72 h. In kind it is functional, cell-based. Summed up: as §1
For another test, the system named is K562. Briefly: Antiproliferative activity against human K562 cells assessed as reduction in cell growth after 72 hrs by MTT assay. The test is classed as functional, cell-based. The note with it: K562, 72 h. The procedure, abridged: as §1
For another test, the system named is L02. Briefly: Antiproliferative activity against human L02 cells assessed as reduction in cell growth after 72 hrs by MTT assay. In kind it is functional, cell-based. The note with it: L02, 72 h. The procedure, abridged:
as §1

Another test concerns PBMC. Briefly: Cytotoxicity against human PBMC assessed as reduction in cell growth after 72 hrs by MTT assay. The test is classed as cell-based. Summed up: as §1

The structures appear in SMILES notation.

`CC(CNC(=O)CCCC(=O)O[C@H]1Cc2cc3c(cc2[C@@H]2[C@H]1c1ccc4c(c1CN2C)OCO4)OCO3)Oc1no[n+]([O-])c1S(=O)(=O)c1ccccc1` (stereo partly specified): the IC50 is 7.59 µM with HepG2; 4.92 µM with MCF7; 12.2 µM in the test on HCT-116; 2.68 µM in the test with K562; 23.4 µM in the test with L02; more than 40 µM in the test on PBMC.
In the case of `CN1Cc2c(ccc3c2OCO3)[C@@H]2[C@H]1c1cc3c(cc1C[C@@H]2O)OCO3` [CHELIDONINE], the IC50 was more than 40 µM with HepG2; more than 40 µM in the test on MCF7; more than 40 µM in the test on HCT-116; 17.7 µM in the test with K562; more than 40 µM in the test on L02; more than 40 µM in the test on PBMC.
`CN1Cc2c(ccc3c2OCO3)[C@H]2[C@@H](OC(=O)CCCC(=O)NCCOc3no[n+]([O-])c3S(=O)(=O)c3ccccc3)Cc3cc4c(cc3[C@H]21)OCO4`: the IC50 is 26.4 µM in the test with HepG2; 14.6 µM in the test with MCF7; more than 40 µM in the test with HCT-116; 12.1 µM in the test on K562; more than 40 µM in the test on L02; more than 40 µM in the test with PBMC.
As for `CN1Cc2c(ccc3c2OCO3)[C@H]2[C@@H](OC(=O)CCC(=O)OCCOCCOc3no[n+]([O-])c3S(=O)(=O)c3ccccc3)Cc3cc4c(cc3[C@H]21)OCO4`, the IC50 with HepG2 was 8.65 µM; with MCF7 it was 8.92 µM; in the test on HCT-116, 8.68 µM; with K562, 4.52 µM; with L02 it was 23.9 µM; in the test on PBMC, more than 40 µM.
For `CN1Cc2c(ccc3c2OCO3)[C@H]2[C@@H](OC(=O)CCC(=O)OCCCOc3no[n+]([O-])c3S(=O)(=O)c3ccccc3)Cc3cc4c(cc3[C@H]21)OCO4`, the half-maximal inhibitory concentration (IC50) with HepG2 is 10.5 µM; in the test on MCF7, 3.68 µM; in the test on HCT-116, 15.7 µM; with K562, 3.08 µM; with L02, 14.6 µM; with PBMC, more than 40 µM.
As for `CN1Cc2c(ccc3c2OCO3)[C@H]2[C@@H](OC(=O)CCC(=O)OCCCCOc3no[n+]([O-])c3S(=O)(=O)c3ccccc3)Cc3cc4c(cc3[C@H]21)OCO4`, the IC50 in the test on HepG2 is 6.39 µM; in the test with MCF7 it was 4.78 µM; with HCT-116, 8.27 µM; in the test on K562 it was 2.91 µM; in the test with L02, 19.7 µM; with PBMC, more than 40 µM.
For the compound `CN1Cc2c(ccc3c2OCO3)[C@H]2[C@@H](OC(=O)CCC(=O)OCCCCCCOc3no[n+]([O-])c3S(=O)(=O)c3ccccc3)Cc3cc4c(cc3[C@H]21)OCO4`, the IC50 with HepG2 was 9.45 µM; with MCF7, 7.94 µM; with HCT-116, 16.6 µM; with K562, 7.61 µM; in the test on L02, more than 40 µM; with PBMC, more than 40 µM.
With `CN1Cc2c(ccc3c2OCO3)[C@H]2[C@@H](OC(=O)CCC(=O)NCCOc3no[n+]([O-])c3S(=O)(=O)c3ccccc3)Cc3cc4c(cc3[C@H]21)OCO4`, the IC50 is 11.4 µM in the test on HepG2; 7.94 µM in the test with MCF7; 11.5 µM with HCT-116; 3.17 µM with K562; 27.7 µM in the test with L02; more than 40 µM in the test on PBMC.
With `CC(CNC(=O)CCC(=O)O[C@H]1Cc2cc3c(cc2[C@@H]2[C@H]1c1ccc4c(c1CN2C)OCO4)OCO3)Oc1no[n+]([O-])c1S(=O)(=O)c1ccccc1` (stereo partly specified), the IC50 in the test with HepG2 is 19.4 µM; in the test with MCF7, 8.37 µM; in the test on HCT-116, 16.4 µM; in the test on K562, 6.94 µM; in the test on L02, more than 40 µM; in the test on PBMC, more than 40 µM.
As to `CN1Cc2c(ccc3c2OCO3)[C@H]2[C@@H](OC(=O)CCCC(=O)NCCCOc3no[n+]([O-])c3S(=O)(=O)c3ccccc3)Cc3cc4c(cc3[C@H]21)OCO4`, the IC50 is 10.7 µM in the test on HepG2; 5.29 µM in the test with MCF7; 7.25 µM in the test on HCT-116; 3.18 µM with K562; 19.9 µM in the test on L02; more than 40 µM with PBMC.
Regarding `CN1Cc2c(ccc3c2OCO3)[C@H]2[C@@H](OC(=O)CCC(=O)OCC#CCOc3no[n+]([O-])c3S(=O)(=O)c3ccccc3)Cc3cc4c(cc3[C@H]21)OCO4`, the IC50 with HepG2 was 14.4 µM; with MCF7, 5.41 µM; in the test on HCT-116 it was 23.5 µM; in the test with K562, 3.78 µM; in the test with L02, 28.2 µM; with PBMC, more than 40 µM.
In the case of `CN1Cc2c(ccc3c2OCO3)[C@H]2[C@@H](OC(=O)CCCC(=O)OCCCCCCOc3no[n+]([O-])c3S(=O)(=O)c3ccccc3)Cc3cc4c(cc3[C@H]21)OCO4`, the 50% inhibitory concentration (IC50) in the test with HepG2 is more than 40 µM; in the test with MCF7, 13.2 µM; with HCT-116, more than 40 µM; in the test on K562 it was 9.59 µM; in the test on L02, more than 40 µM; in the test on PBMC, more than 40 µM.
As to `CN1Cc2c(ccc3c2OCO3)[C@H]2[C@@H](OC(=O)CCCC(=O)OCCOCCOc3no[n+]([O-])c3S(=O)(=O)c3ccccc3)Cc3cc4c(cc3[C@H]21)OCO4`, the IC50 with HepG2 was 6.55 µM; in the test on MCF7, 6.55 µM; in the test on HCT-116, 8.47 µM; with K562, 2.6 µM; in the test with L02, 16.5 µM; with PBMC, more than 40 µM.
Regarding `CN1Cc2c(ccc3c2OCO3)[C@H]2[C@@H](OC(=O)CCC(=O)NCCCOc3no[n+]([O-])c3S(=O)(=O)c3ccccc3)Cc3cc4c(cc3[C@H]21)OCO4`, the IC50 was 16.8 µM with HepG2; 13.6 µM in the test with MCF7; 17.3 µM with HCT-116; 9.8 µM in the test on K562; 36.5 µM with L02; more than 40 µM in the test with PBMC.
As for `CN1Cc2c(ccc3c2OCO3)[C@H]2[C@@H](OC(=O)CCCC(=O)OCCCCOc3no[n+]([O-])c3S(=O)(=O)c3ccccc3)Cc3cc4c(cc3[C@H]21)OCO4`, the IC50 with HepG2 was 19.6 µM; in the test with MCF7 it was 6.81 µM; in the test with HCT-116 it was 19.1 µM; with K562, 6.14 µM; with L02 it was more than 40 µM; with PBMC, more than 40 µM.
As to `O=c1[nH]cc(F)c(=O)[nH]1` [FLUOROURACIL], the IC50 in the test on HepG2 was 32.6 µM; with MCF7 it was 26.7 µM; in the test on HCT-116, 6.86 µM; in the test with K562, 3.94 µM; in the test on L02, more than 40 µM; in the test with PBMC, more than 40 µM.
